According to ChEMBL document CHEMBL1137730, “Synthesis and antiparasitic and antifungal evaluation of 2'-arylsubstituted-1H,1'H-[2,5']bisbenzimidazolyl-5-carboxamidines” (Eur J Med Chem, 2009):
Converted amounts (≈) assume the structure as drawn.

Assays:
[1] = test system: Candida albicans; experiment: Antifungal activity against Candida albicans ATCC 10231 by macro-broth dilution method; assay type: functional
Procedure, shortened: (§1)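 Macro-broth (tube) dilution; compounds and reference drugs dissolved in water or 40% DMSO-water as 400 µg/mL stock, brought to 100 µg/mL in the first tube by 4-fold dilution with culture medium and fungal suspension. Result reported as MIC.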

[2] = test system: Trypanosoma cruzi; experiment: Antiparasitic activity against Trypanosoma cruzi Tulahuen C4 containing lacz gene at 4.85 ug/ml; assay type: functional; conditions: Tulahen C4
[3] = test system: Leishmania donovani; experiment: Antiparasitic activity against Leishmania donovani MHOM-ET/67/L82 at 4.85 ug/ml; assay type: functional
[4] = test system: Pichia kudriavzevii; experiment: Antifungal activity against Candida krusei ATCC 6258 by macro-broth dilution method; assay type: functional; procedure, shortened: as §1
[5] = test system: Trypanosoma brucei rhodesiense; experiment: Antiparasitic activity against Trypanosoma brucei rhodesiense STIB900; assay type: functional, organism-based
[6] = test system: Plasmodium falciparum; experiment: Antiparasitic activity against Plasmodium falciparum K1; assay type: functional, organism-based
[7] = test system: L6; experiment: Cytotoxicity against rat L6 cells by alamar blue assay; assay type: cell-based
Procedure, shortened: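 Rat L-6 myoblasts in culture; viability read by Alamar Blue.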

[8] = test system: Trypanosoma cruzi; experiment: Antiparasitic activity against Trypanosoma cruzi Tulahuen C4 containing lacz gene at 0.81 ug/ml; assay type: functional; conditions: Tulahen C4
[9] = test system: Leishmania donovani; experiment: Antiparasitic activity against Leishmania donovani MHOM-ET/67/L82 at 0.81 ug/ml; assay type: functional

Row | SMILES | MIC [1] | inhibition at 4.85 µg/mL [2] | inhibition at 4.85 µg/mL [3] | MIC [4] | IC50 [5] | IC50 [6] | IC50 [7] | inhibition at 0.81 µg/mL [8] | inhibition at 0.81 µg/mL [9]
1 | N=C(N)c1ccc2[nH]c(-c3ccc4nc(-c5ccccc5F)[nH]c4c3)nc2c1 | 12.5 µg/mL (≈ 33.7 µM) | ≤ 70% | ≤ 70% | 12.5 µg/mL (≈ 33.7 µM) | 0.08 µg/mL (≈ 0.216 µM) | 0.007 µg/mL (≈ 0.0189 µM) | 26.8 µg/mL (≈ 72.4 µM) | ≤ 50% | ≤ 50%
2 | N=C(N)c1ccc2[nH]c(-c3ccc4nc(-c5ccc(OCc6ccccc6)c(OCc6ccccc6)c5)[nH]c4c3)nc2c1 | 25 µg/mL (≈ 44.3 µM) | ≤ 70% | ≤ 70% | 50 µg/mL (≈ 88.6 µM) | 1.06 µg/mL (≈ 1.88 µM) | 0.061 µg/mL (≈ 0.108 µM) | > 90 µg/mL | ≤ 50% | ≤ 50%
3 | N=C(N)c1ccc2[nH]c(-c3ccc4nc(-c5ccccc5Oc5ccc(Cl)cc5)[nH]c4c3)nc2c1 | 50 µg/mL (≈ 104 µM) | ≤ 70% | ≤ 70% | 50 µg/mL (≈ 104 µM) |  | 0.193 µg/mL (≈ 0.403 µM) | > 90 µg/mL | ≤ 50% | ≤ 50%
4 | N=C(N)c1ccc2[nH]c(-c3ccc4nc(-c5ccc6ccccc6c5)[nH]c4c3)nc2c1 | 6.25 µg/mL (≈ 15.5 µM) | ≤ 70% | ≤ 70% | 25 µg/mL (≈ 62.1 µM) | 0.389 µg/mL (≈ 0.967 µM) | 0.016 µg/mL (≈ 0.0398 µM) | 34.7 µg/mL (≈ 86.2 µM) | ≤ 50% | ≤ 50%
5 | N=C(N)c1ccc2[nH]c(-c3ccc4nc(-c5ccc(O)cc5)[nH]c4c3)nc2c1 | 0.78 µg/mL (≈ 2.12 µM) |  |  |  | 0.017 µg/mL (≈ 0.0461 µM) | 0.013 µg/mL (≈ 0.0353 µM) | 4.2 µg/mL (≈ 11.4 µM) |  | 
6 | N=C(N)c1ccc2[nH]c(-c3ccc4nc(-c5ccc(F)c(F)c5)[nH]c4c3)nc2c1 | 25 µg/mL (≈ 64.4 µM) | ≤ 70% | ≤ 70% | 25 µg/mL (≈ 64.4 µM) | 0.33 µg/mL (≈ 0.85 µM) | 0.015 µg/mL (≈ 0.0386 µM) | 29.8 µg/mL (≈ 76.7 µM) | ≤ 50% | ≤ 50%
7 | N=C(N)c1ccc2[nH]c(-c3ccc4nc(-c5ccc(F)cc5)[nH]c4c3)nc2c1 | 25 µg/mL (≈ 67.5 µM) | ≤ 70% | ≤ 70% | 12.5 µg/mL (≈ 33.7 µM) | 0.04 µg/mL (≈ 0.108 µM) | 0.01 µg/mL (≈ 0.027 µM) | 2.48 µg/mL (≈ 6.7 µM) | ≤ 50% | ≤ 50%
8 | CC(C)(C)c1ccc(-c2nc3ccc(-c4nc5cc(C(=N)N)ccc5[nH]4)cc3[nH]2)cc1 | 1.56 µg/mL (≈ 3.82 µM) | ≤ 70% | ≤ 70% | 12.5 µg/mL (≈ 30.6 µM) | 1.06 µg/mL (≈ 2.59 µM) | 0.031 µg/mL (≈ 0.0759 µM) | 13 µg/mL (≈ 31.8 µM) | ≤ 50% | ≤ 50%
9 | CC(C)(C)c1cccc(-c2nc3ccc(-c4nc5cc(C(=N)N)ccc5[nH]4)cc3[nH]2)c1O | 3.12 µg/mL (≈ 7.35 µM) | ≤ 70% | ≤ 70% | 6.25 µg/mL (≈ 14.7 µM) |  | 0.211 µg/mL (≈ 0.497 µM) | 13.4 µg/mL (≈ 31.6 µM) | ≤ 50% | ≤ 50%
10 | N=C(N)c1ccc2[nH]c(-c3ccc4nc(-c5cc(C(F)(F)F)ccc5Cl)[nH]c4c3)nc2c1 |  | ≤ 70% | ≤ 70% |  |  | 0.064 µg/mL (≈ 0.141 µM) | 31.8 µg/mL (≈ 69.9 µM) | ≤ 50% | ≤ 50%
11 | N=C(N)c1ccc2[nH]c(-c3ccc4nc(-c5cc(C(F)(F)F)cc(C(F)(F)F)c5)[nH]c4c3)nc2c1 | 50 µg/mL (≈ 102 µM) | ≤ 70% | ≤ 70% | 25 µg/mL (≈ 51.2 µM) |  | 0.63 µg/mL (≈ 1.29 µM) | 76.8 µg/mL (≈ 157 µM) | ≤ 50% | ≤ 50%
12 | N=C(N)c1ccc2[nH]c(-c3ccc4nc(-c5ccc(OCc6ccccc6)cc5)[nH]c4c3)nc2c1 | 12.5 µg/mL (≈ 27.3 µM) | ≤ 70% | ≤ 70% | 25 µg/mL (≈ 54.5 µM) | 0.81 µg/mL (≈ 1.77 µM) | 0.017 µg/mL (≈ 0.0371 µM) | 17.4 µg/mL (≈ 37.9 µM) | ≤ 50% | ≤ 50%
13 | COc1ccc(Oc2ccc(-c3nc4ccc(-c5nc6cc(C(=N)N)ccc6[nH]5)cc4[nH]3)cc2)cc1OC | 3.12 µg/mL (≈ 6.18 µM) | ≤ 70% | ≤ 70% | 6.25 µg/mL (≈ 12.4 µM) | 0.036 µg/mL (≈ 0.0714 µM) | 0.015 µg/mL (≈ 0.0297 µM) | 29.4 µg/mL (≈ 58.3 µM) | ≤ 50% | ≤ 50%
14 | COc1ccc(-c2nc3ccc(-c4nc5cc(C(=N)N)ccc5[nH]4)cc3[nH]2)cc1OC | 25 µg/mL (≈ 60.6 µM) | ≤ 70% | ≤ 70% | 25 µg/mL (≈ 60.6 µM) | 0.06 µg/mL (≈ 0.145 µM) | 0.008 µg/mL (≈ 0.0194 µM) | > 90 µg/mL | ≤ 50% | ≤ 50%
15 | COc1cc(-c2nc3ccc(-c4nc5cc(C(=N)N)ccc5[nH]4)cc3[nH]2)ccc1OCc1ccccc1 | 25 µg/mL (≈ 51.2 µM) | ≤ 70% | ≤ 70% | 50 µg/mL (≈ 102 µM) | 0.57 µg/mL (≈ 1.17 µM) | 0.023 µg/mL (≈ 0.0471 µM) | 19.8 µg/mL (≈ 40.5 µM) | ≤ 50% | ≤ 50%
16 | N=C(N)c1ccc2[nH]c(-c3ccc4nc(-c5cc(F)ccc5Oc5ccc(Cl)cc5)[nH]c4c3)nc2c1 | 50 µg/mL (≈ 101 µM) | ≤ 70% | ≤ 70% | 50 µg/mL (≈ 101 µM) |  | 0.634 µg/mL (≈ 1.28 µM) | > 90 µg/mL | ≤ 50% | ≤ 50%
17 | N=C(N)c1ccc2[nH]c(-c3ccc4nc(-c5ccc(Oc6ccc(Cl)cc6)cc5)[nH]c4c3)nc2c1 | 25 µg/mL (≈ 52.2 µM) | ≤ 70% | ≤ 70% | 25 µg/mL (≈ 52.2 µM) | 0.708 µg/mL (≈ 1.48 µM) | 0.028 µg/mL (≈ 0.0585 µM) | 46 µg/mL (≈ 96 µM) | ≤ 50% | ≤ 50%
18 | N=C(N)c1ccc2[nH]c(-c3ccc4nc(-c5cccc6ccccc56)[nH]c4c3)nc2c1 | 0.78 µg/mL (≈ 1.94 µM) | ≤ 70% | ≤ 70% | 12.5 µg/mL (≈ 31.1 µM) | 0.48 µg/mL (≈ 1.19 µM) | 0.016 µg/mL (≈ 0.0398 µM) | 8.72 µg/mL (≈ 21.7 µM) | ≤ 50% | ≤ 50%
19 | COc1ccc(-c2nc3ccc(-c4nc5cc(C(=N)N)ccc5[nH]4)cc3[nH]2)cc1 | > 100 µg/mL |  |  |  | 0.009 µg/mL (≈ 0.0235 µM) | 0.015 µg/mL (≈ 0.0392 µM) | 10 µg/mL (≈ 26.1 µM) |  | 
20 | COc1cc(OC)cc(-c2nc3ccc(-c4nc5cc(C(=N)N)ccc5[nH]4)cc3[nH]2)c1 | 50 µg/mL (≈ 121 µM) | ≤ 70% | ≤ 70% | 50 µg/mL (≈ 121 µM) | 0.59 µg/mL (≈ 1.43 µM) | 0.017 µg/mL (≈ 0.0412 µM) | 25.5 µg/mL (≈ 61.8 µM) | ≤ 50% | ≤ 50%
21 | OC(Cn1cncn1)(Cn1cncn1)c1ccc(F)cc1F [FLUCONAZOLE] | 0.78 µg/mL (≈ 2.55 µM) |  |  | 25 µg/mL (≈ 81.6 µM) |  |  |  |  | 
22 | Nc1nc(N)nc(Nc2ccc([As]3SCC(CO)S3)cc2)n1 (stereo unspecified) [MELARSOPROL] |  |  |  |  | 0.003 µg/mL |  |  |  | 
